Data from ChEMBL document CHEMBL4219166, “Evaluation of analogues of furan-amidines as inhibitors of NQO2” (Bioorg Med Chem Lett, 2018).
pIC50: −log10 of the molar value. Activity calls are given as the source filed them. The calls are words filed in the database; no cut-off is given here.

What was measured:
Plasmodium falciparum = assay: Antimalarial activity against Plasmodium falciparum 3D7 asexual cultures grown under 5% haematocrit assessed as decrease in parasite DNA level by flow cytometry; format: functional, organism-based
[1] = biological target: T1, Ribosyldihydronicotinamide dehydrogenase [quinone] (Homo sapiens, UniProt P16083); assay: Inhibition of recombinant human NQO2 assessed as change in rate of decolouration of DCPIP measured over 1 min by spectrophotometric method
T1 sequence (P16083 whole entry): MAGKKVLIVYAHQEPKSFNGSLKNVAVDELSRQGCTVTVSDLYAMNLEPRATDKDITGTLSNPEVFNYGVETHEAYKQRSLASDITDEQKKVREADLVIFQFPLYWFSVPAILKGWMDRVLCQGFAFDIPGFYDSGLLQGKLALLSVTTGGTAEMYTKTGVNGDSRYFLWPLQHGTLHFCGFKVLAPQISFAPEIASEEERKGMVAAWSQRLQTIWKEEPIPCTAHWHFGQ
Summary of the method: (§1)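 The NQO2 enzymatic activity was followed spectrophotometrically as the decolouration of the blue redox dye 2,6-dichlorophenolindophenol (DCPIP) at pH 7.4.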

[2] = biological target: T2, Ribosyldihydronicotinamide dehydrogenase [quinone] (Homo sapiens) (UniProt P16083); assay: Inhibition of recombinant human NQO2 assessed as change in rate of decolouration of DCPIP at 10 uM measured over 1 min by spectrophotometric method; summary of the method: as §1
T2 sequence (whole entry): T1 sequence (P16083 whole entry)

| SMILES | pIC50 (Plasmodium falciparum) | pIC50 [1] | inhibition [2] |
| --- | --- | --- | --- |
| N=C(N)c1ccc(-c2ccc(-c3ccc(C(=N)N)cc3)o2)cc1 [FURAMIDINE] | 9.30 |  |  |
| CC(=O)Nc1cccc(-c2ccc(-c3ccccc3)o2)c1 |  | 5.94 |  |
| N=C(NO)c1ccc(-c2ccc(-c3ccccc3)o2)cc1 |  |  | inactive |
| N=C(N)c1ccc(-c2ccc(-c3ccccc3)s2)cc1 | 4.72 | 6.11 |  |
| CC(=N)Nc1ccc(-c2ccc(-c3ccccc3)s2)cc1 | 6.01 |  | inactive |
| COC(=N)c1ccc(-c2ccc(-c3ccccc3)o2)cc1 |  |  | inactive |
| CC(=O)Nc1ccc(-c2ccc(-c3ccccc3)o2)cc1 |  |  | inactive |
| CC(=O)Nc1cccc(-c2ccc(-c3ccccc3)s2)c1 |  | 5.70 |  |
| N=C(N)c1ccc(-c2ccc(-c3ccccc3)o2)cc1 | 5.82 |  |  |
| N=C(N)c1ccc(-c2nc(-c3ccccc3)c[nH]2)cc1 | 5.28 | 5.95 |  |
| Cc1oc(-c2ccc(C(=N)N)cc2)cc1-c1ccccc1 |  |  | inactive |
| Cn1cc(-c2ccccc2)nc1-c1ccc(C(=N)N)cc1 |  |  | inactive |
| CC(=N)Nc1ccc(-c2ccc(-c3ccccc3)o2)cc1 | 6.11 |  | inactive |
